Screening data from PubChem BioAssay.
BB579 growth dn: growth inhibitors of yeast BB579 in restrictive medium, primary screen, yeast lifespan-shortening project, S. cerevisiae; OD615, 48 h; 0.51% of 140,000 active; inhibition, % at 10 µM; AID 804, 2007;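 active means inhibition above a set limit, 3 SD over the mean compound inhibition, cut at about 44% in these data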
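Detection: OD615 turbidity measurement; Material: Saccharomyces cerevisiae DeaD strain BB579, replicative lifespan model yeast; Timing: 48 h exposure, 30 °C; Doses: single 10 µM dose; Medium: CSMM-D restrictive synthetic medium containing dextrose (glucose); Controls: amphotericin B at 10 µg/mL as positive control.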
RAM inhibit: inhibitors of the yeast RAM network, primary screen, dse1pr::URA3 reporter, 5-FOA selection | S. cerevisiae dse1pr::URA3 reporter, 5-FOA growth OD615, 2 d; analog-sensitive cbk1-as2 kinase mutant strain | inhibition, % at 50 µM | 1.8% of 190,000 active | AID 868, 2007;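 active means inhibition above a set limit, 3 SD over mean compound inhibition, cut at about 8.4% in these data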;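 further: 0% = DMSO-only wells with no growth and 100% = 10 µM 1-NA-PP1 full growth; inhibition rescues growth on 5-FOA so higher OD means more RAM inhibition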
Yeast life ext: compounds extending yeast replicative lifespan, primary screen, S. cerevisiae, OD615 | S. cerevisiae growth with nicotinamide; deaD strain in restrictive glucose medium | 0.68% of 130,000 active | AID 775, 2007 | inhibition of the nicotinamide effect, % at 10 µM;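 active means inhibition above a set limit, placed 3 SD over the median of all compounds, cut at about 26% in these data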;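 further: 0% = nicotinamide-treated wells and 100% = cells grown without nicotinamide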
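assay system = DeaD-strain S. cerevisiae | measured by = absorbance at 615 nm | probe or stimulus = nicotinamide 1.5 mM | buffer or medium = CSMM-D glucose medium, restrictive | times = 48 h at 30 °C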
Phagocytosis inh: inhibitors of macrophage phagocytosis, primary screen, imaging, J774A.1 cells, IgG beads. inhibition, % at 5 µM. 0.07% of 110,000 active. J774A.1 macrophage IgG-bead phagocytosis;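 active means inhibition above the mean of the plate negative controls plus 5 SD, cut at about 13% in these data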;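 further: phagocytic index as fraction of beads internalized from green versus red external bead signal; plate controls were DMSO negative control for no effect and cytochalasin-D positive control for full effect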
* marks the source's active call; other numbers are inactive results; / = no result given. Most compounds without a hit are left out; they make up all but 2.7% or so of the library.

SMILES	BB579 growth dn	RAM inhibit	Yeast life ext	Phagocytosis inh
O=C(CCCSc1ccccc1)Nc1nc(-c2ccccn2)cs1	57*	1	-5	0
Oc1c(C(Nc2nc3ccccc3s2)c2ccco2)ccc2cccnc12 (configuration not stated)	74*	-1	-6	0
COc1ccc(-c2[nH]ncc2Oc2ccccc2OC)c(O)c1	-9	0	5	-1
Cc1cc(O)cc2c1C(c1ccc(F)cc1)CC1(CC(C)(C)NC(=S)N1)O2 (configuration not stated)	/	2	/	/
COc1nccnc1NS(=O)(=O)c1ccc(NC(=S)NC(=O)/C=C/c2ccc(F)cc2)cc1	-50	11*	10	-8
COc1ccc(-c2cn(-c3ccc(C)cc3C)c(=O)[nH]2)cc1OC	/	0	/	/
Cc1ccc(Cn2c(C)cc3c(c2=O)C(c2cccs2)C(C#N)=C(N)O3)cc1 (configuration not stated)	-42	8.7*	-4	/
Cc1ccc(S(=O)(=O)NNc2ccccc2)c(C)c1	-22	0	-1	2
c1ccc(-c2nnc(CSc3ccc4c(c3)OCCO4)o2)cc1	/	0	/	/
CC(=O)Nc1ccc(Nc2cc(C)nc3c(-c4ccccc4)cnn23)cc1	-36	1	-10	-14
CC1CCc2cc(F)ccc2N1C(=O)c1ccc2c(c1)OCO2 (configuration not stated)	-22	1	9	2
Cc1ccc(S(=O)(=O)NCCSc2nnnn2-c2cc(C)ccc2C)cc1	-46	10*	-6	-2
Cc1ccc(N(CC(=O)NC(C)(C)C)C(=O)CNC(=O)c2cccs2)cc1C	/	3	/	/
CCN1/C(=C/c2ccc3cc(C)ccc3[n+]2CC)Sc2cc(C)c(C)cc21	/	1	/	/
O=C(Nc1ccc2c(c1)OCCO2)C(=S)NCc1ccccc1	/	8.7*	/	/
CSc1cccc(NC(=O)C2(S(=O)(=O)c3ccc(C)cc3)CC2)c1	/	1	/	/
COc1ccccc1N(CC(O)CN(c1ccccc1)S(C)(=O)=O)S(=O)(=O)c1ccccc1 (configuration not stated)	-35	1	-18	-1
CCN(CC)C(=O)CSc1nc(-c2cccs2)cc(-c2cccs2)c1C#N	-29	8.4*	/	/
Cc1cc(C)c2c(c1)-c1c(ssc1=S)C(C)(C)N2C(=O)CN1C(=O)c2ccccc2C1=O	-33	11*	-1	4
COc1ccccc1NC(=O)c1sc2nc(-c3ccco3)ccc2c1N	-40	2	-24	0
O=C(c1ccccc1)n1nc(-c2ccccc2)nc1NCc1ccco1	-12	10*	-7	-1
COc1ccc(C=C(c2ccc(OC)cc2)c2ccc(OC)cc2)cc1	-67	8.5*	-2	-1
CC1CCCN(C(=O)N2c3ccccc3Sc3ccccc32)C1 (configuration not stated)	-25	10*	-6	-1
CCCCOC(=O)c1ccc(NC(=O)CSC2=Nc3ccccc3C3CC=NN23)cc1 (configuration not stated)	-21	8.4*	-12	-2
COc1ccc(/C=N/NC(N)=S)cc1OC(=O)c1cccc2ccccc12	-33	5	-9	/
SMILES	BB579 growth dn	RAM inhibit	Yeast life ext	Phagocytosis inh
COC(=O)c1ccccc1NC(=O)C1CCN(C(=O)c2ccc(OC)cc2)CC1	-5	1	-31	/
CN(C)S(=O)(=O)c1cccc(NC(=S)NN=C(Cc2ccccc2)Cc2ccccc2)c1	-8	10*	-3	-1
COc1ccc(N=c2oc3c(OC)cccc3cc2C(=O)NCc2ccco2)cc1OC	-28	9.9*	-7	1
COc1ccc(C(=O)OCCOc2ccccc2C(C)=O)c(O)c1	/	11*	/	/
CC(CCCC(C)(C)O)CC1C2=C(CCCC2=O)OC2=C1C(=O)CCC2 (configuration not stated)	/	2	/	/
Cc1noc(C)c1CSc1nnc(-c2c[nH]c3ccccc23)n1-c1ccc(Cl)cc1	-32	9.4*	-1	0
Cc1cc(S(=O)(=O)N(Cc2ccccc2)Cc2ccc(N(C)C)cc2)ccc1-n1cnnn1	-43	0	-4	/
CCOc1ccccc1NC(=O)C(OC(=O)c1ccccc1O)c1ccccc1 (configuration not stated)	-49	8.9*	1	-4
Cc1ccc(NC(=O)CSc2nnc(-c3ccncc3)o2)cc1C	/	2	/	/
Cc1cccn2c(=O)c(C=NCCO)c(Nc3ccc(Cl)cc3)nc12	/	8.9*	/	/
Clc1ccccc1N/N=C/c1ccc2c(c1)OCO2	90*	0	-7	3
CCn1cc(CNCc2cn(C)nc2-c2ccc(C3CCCCC3)cc2)cn1	/	2	/	/
CN1CCN(C(=S)NC(=O)c2ccc(C(C)(C)C)cc2)CC1	-6	0	2	-3
CC1c2c([nH]c3ccccc23)CCC1C(=O)O (configuration not stated)	-22	1	12	-6
CCNc1nc(NCC)nc(SCCOC(=O)Nc2ccc(Cl)cc2Cl)n1	-18	10*	-3	-3
Cc1[nH]c2ccccc2c1/C=N/Nc1ccccc1[N+](=O)[O-]	/	8.8*	/	/
O=C1C(Cl)=C(Nc2ccccc2)C(=O)c2ccccc21	-16	2	2	1
Cn1c(Sc2ccc(Cl)cc2)c(C=O)c2ccccc21	-20	9.8*	-15	-1
CCCCCn1c(SCC(=O)OCC)nc2cc(C(=O)NCc3ccco3)ccc2c1=O	-33	11*	-1	1
CCOc1cc(NC(=O)C2CC2)c(OCC)cc1NC(=O)c1ccccn1	-10	4	-9	-1
CCc1c(C)c(C#N)c2nc3ccccc3n2c1-n1nc(C)cc1C	-50	3	11	-7
COc1ccc(C(C)NC(=O)c2ccccc2)cc1 (configuration not stated)	-63	-1	84*	/
CS(=O)(=O)N1CCC(C(=O)c2cccc(Cl)c2)CC1	-52	2	-2	/
COc1ccc(CC(=O)NNC(=O)c2cnccn2)cc1	-22	3	5	3
COC(=O)c1cc(NC(=O)N2c3ccccc3Sc3ccccc32)cc(C(=O)OC)c1	-65	9.8*	-5	/
SMILES	BB579 growth dn	RAM inhibit	Yeast life ext	Phagocytosis inh
Cc1cccc(NC(=O)CSc2nc3[nH]ncc3c(=O)[nH]2)c1C	-29	11*	2	/
Cc1ccc(N(C(=O)CS(=O)CC(=O)Nc2ccc(F)cc2)C(C(=O)NC2CCCCC2)c2ccco2)cc1 (configuration not stated)	-23	1	94*	/
COCc1nnc(SCC(=O)Nc2cccc(Cl)c2C)n1-c1ccccc1	-19	0	-2	0
O=C(Nc1cccc(N=Cc2cc(Cl)cc(Br)c2O)c1)c1ccco1	56*	-1	7	-8
C=CCNC(=S)NNC(=O)COc1cccc(Cl)c1	0	1	-10	/
COC(=O)c1ccc(NC2=C(Cl)C(=O)OC2OC(=O)c2ccccc2)cc1 (configuration not stated)	/	4	/	/
